Assay results reported in ChEMBL document CHEMBL2202989, “New adamantane phenylalkylamines with σ-receptor binding affinity and anticancer activity, associated with putative antagonism of neuropathic pain” (J Med Chem, 2012).

What was measured:
[1] = tested on: HCT-15; assay: Growth inhibition of human HCT15 cells after 48 hrs by SRB assay; assay type: functional; conditions: HCT-15, 48 h; for CC50: read-out: LC50 (the source's name)
Method in brief: (§1)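 Cells grown in RPMI 1640 with 5% heat-inactivated FCS, 2 mM L-glutamine and antibiotics, 37 °C, 5% CO2. Seeded at 3500–30000 cells/well and left 24 h before dosing. DMSO solutions added at 10-fold dilutions from 100 to 0.01 μM for 48 h. Cells TCA-fixed and SRB-stained, absorbance read at 540 nm; GI50 derived against the time-zero plate.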

[2] = Displacement of [3H]batrachotoxin benzoate from Na+ channel after 60 mins by liquid scintillation counting
Method in brief: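 Na+ channel site 2 binding: vesicle preparation (150−500 μg protein) incubated 60 min with 20−25 nM [3H]BTX-B and 50 μg Leiurius quinquestriatus venom. Buffer was 130 mM choline chloride, 50 mM HEPES/Tris pH 7.4, glucose, MgSO4, KCl, BSA. Filtered on GF/C with cold washes; scintillation counting. Nonspecific binding defined with 250 μM veratridine.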

[3] = tested on: HL-60(TB); assay: Growth inhibition of human HL-60(TB) cells after 48 hrs by SRB assay; assay type: functional; conditions: HL-60, 48 h; for CC50: read-out: LC50 (the source's name)
Method in brief: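 Cells kept in RPMI 1640 with 5% FCS at 37 °C, 5% CO2, and seeded 24 h before dosing. Compound given from DMSO at 10-fold dilutions, 100 to 0.01 μM, for 48 h. Cells fixed with TCA, stained with SRB, absorbance read at 540 nm. GI50 taken from a time-zero plate.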

[4] = tested on: NHDF; assay: (§2) Growth inhibition of human NHDF cells after 48 hrs by SRB assay; assay type: cell-based; conditions: nhdf, 48 h; method in brief: as §1
[5] = as §2; assay type: cell-based; conditions: NHDF cells; method in brief: as §1
[6] = Growth inhibition of human MSC cells after 48 hrs by SRB assay; assay type: cell-based; method in brief: as §1
[7] = tested on: U-251; assay: Growth inhibition of human U251 cells after 48 hrs by SRB assay; assay type: functional; conditions: U-251, 48 h; for CC50: read-out: LC50 (the source's name); method in brief: as §1
[8] = tested on: DU-145; assay: Growth inhibition of human DU145 cells after 48 hrs by SRB assay; assay type: functional; conditions: DU-145, 48 h; for CC50: read-out: LC50 (the source's name); method in brief: as §1
[9] = tested on: SK-HEP1; assay: Growth inhibition of human SKHEP1 cells after 48 hrs by SRB assay; assay type: functional; conditions: SK-HEP1, 48 h; for CC50: read-out: LC50 (the source's name); method in brief: as §1
[10] = Displacement of [3H]1,3-di-otolylguanidine from sigma 2 receptor in rat cerebral cortex membranes; assay type: cell membranes, Membrane
Method in brief: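 Rat cerebral cortex membranes incubated with 5 nM [3H]DTG plus 300 nM (+)-pentazocine to mask σ1 sites, together with a range of test concentrations, 2 h at 22 °C in Tris-HCl, pH 7.4. Nonspecific binding defined with 10 μM haloperidol.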

[11] = (§3) Growth inhibition of human HUVEC cells after 48 hrs by SRB assay; assay type: cell-based; conditions: HUVEC cells; method in brief: as §1
[12] = tested on: HUVEC; assay: as §3; assay type: cell-based; conditions: huvec, 48 h; method in brief: as §1
[13] = tested on: MCF7; assay: Growth inhibition of human MCF7 cells after 48 hrs by SRB assay; assay type: functional; conditions: MCF7, 48 h; for CC50: read-out: LC50 (the source's name); method in brief: as §1
[14] = tested on: IGROV-1; assay: Growth inhibition of human IGROV1 cells after 48 hrs by SRB assay; assay type: functional; conditions: IGROV-1, 48 h; for CC50: read-out: LC50 (the source's name); method in brief: as §1
[15] = tested on: HCT-116; assay: Growth inhibition of human HCT116 cells after 48 hrs by SRB assay; assay type: functional; conditions: HCT-116, 48 h; for CC50: read-out: LC50 (the source's name); method in brief: as §1
[16] = target: Sigma non-opioid intracellular receptor 1 (Homo sapiens, UniProt Q99720); assay: Displacement of [3H]-(+)-pentazocine from sigma 1 receptor in human Jurkat cell membrane; assay type: cell membranes
Method in brief: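 Jurkat cell membranes incubated with 8 nM [3H](+)-pentazocine and a range of test concentrations for 2 h at 22 °C in Tris-HCl buffer, pH 7.4. Nonspecific binding defined with 10 μM haloperidol. Run in triplicate.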

[17] = tested on: BXPC-3; assay: Growth inhibition of human BxPC3 cells after 48 hrs by SRB assay; assay type: functional; conditions: BXPC-3, 48 h; method in brief: as §1
[18] = tested on: PC-3; assay: Growth inhibition of human PC3 cells after 48 hrs by SRB assay; assay type: functional; conditions: PC-3, 48 h; for CC50: read-out: LC50 (the source's name); method in brief: as §1
[19] = tested on: PC-3; assay: Antitumor activity against human PC3 cells xenografted in SCID mouse assessed as axillary metastasis at 20 mg/kg, ip administered once a week for two cycles measured after 2 cycles relative to control; assay type: functional; conditions: route intraperitoneal
Method in brief: (§4)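 PC3 xenografts were grown in SCID mice (10^6 cells per inoculum), 14 mice (28 tumors) per group, dosed ip from about 100 mm3. The test agent was given in 5% Tween 80; paclitaxel was given in Cremophor diluted in saline, with a vehicle of 1:1 ethanol/Cremophor diluted 1:3 in saline. Volume and %ΔT/ΔC were derived from caliper readings twice weekly. Occurrence of primary tumors and of axillary and bone metastases was scored (n = 7). Two-tailed t test.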

[20] = tested on: PC-3; assay: Antitumor activity against human PC3 cells xenografted in SCID mouse assessed as bone metastasis at 20 mg/kg, ip administered once a week for two cycles measured after 2 cycles relative to control; assay type: functional; conditions: route intraperitoneal; method in brief: as §4
[21] = tested on: DU-145; assay: Antitumor activity against human DU145 cells xenografted in SCID mouse assessed as tumor growth inhibition at 20 mg/kg, ip administered once a week for two cycles measured after 2 cycles relative to control; assay type: functional; conditions: DU-145, ip, route intraperitoneal, read-out: TGI
Method in brief: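 DU145 xenografts were grown in SCID mice from 10^6-cell inocula, with at least 30 animals in total. Treatment started ip at a mean tumor volume of about 100 mm3. The test agent was given in 5% Tween 80; paclitaxel was dissolved in Cremophor and diluted in saline. Caliper volumes were taken twice weekly and %ΔT/ΔC calculated; two-tailed t test.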

[22] = tested on: PC-3; assay: Antitumor activity against human PC3 cells xenografted in SCID mouse assessed as tumor growth inhibition at 20 mg/kg, ip administered once a week for two cycles measured after 2 cycles relative to control; assay type: functional; conditions: PC-3, ip, route intraperitoneal, read-out: TGI; method in brief: as §4
[23] = tested on: PC-3; assay: Antitumor activity against human PC3 cells xenografted in SCID mouse assessed as primary tumor occurrence at 20 mg/kg, ip administered once a week for two cycles measured after 2 cycles relative to control; assay type: functional; conditions: route intraperitoneal; method in brief: as §4
[24] = tested on: MIA PaCa-2; assay: Growth inhibition of human MIAPaCa2 cells after 48 hrs by SRB assay; assay type: functional; conditions: MIA PaCa-2, 48 h; method in brief: as §1
[25] = tested on: BXPC-3; assay: Antitumor activity against human BxPC3 cells xenografted in SCID mouse assessed as tumor growth inhibition at 35 mg/kg, ip administered twice a week for three cycles measured after 3 cycles relative to control; assay type: functional; conditions: BXPC-3, ip, route intraperitoneal, read-out: TGI
Method in brief: (§5)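 SCID mice bearing BxPC3 pancreatic xenografts, 10 mice per group (20 tumors). Drug dissolved in water for injection, given ip twice a week for three cycles. Controls were untreated and 5% Tween 80 vehicle. Tumor volume measured by caliper twice weekly; reduction reported on termination day. Two-tailed Student's t test.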

[26] = tested on: BXPC-3; assay: Antitumor activity against human BxPC3 cells xenografted in SCID mouse assessed as tumor growth inhibition at 17 mg/kg, ip administered twice a week for three cycles measured after 3 cycles relative to control; assay type: functional; conditions: BXPC-3, ip, route intraperitoneal, read-out: TGI; method in brief: as §5
[27] = tested on: OVCAR-5; assay: Growth inhibition of human OVCAR5 cells after 48 hrs by SRB assay; assay type: functional; conditions: OVCAR-5, 48 h; method in brief: as §1
[28] = read-out: LC50 (the source's name)

Chain of Sigma non-opioid intracellular receptor 1 (Q99720 whole entry): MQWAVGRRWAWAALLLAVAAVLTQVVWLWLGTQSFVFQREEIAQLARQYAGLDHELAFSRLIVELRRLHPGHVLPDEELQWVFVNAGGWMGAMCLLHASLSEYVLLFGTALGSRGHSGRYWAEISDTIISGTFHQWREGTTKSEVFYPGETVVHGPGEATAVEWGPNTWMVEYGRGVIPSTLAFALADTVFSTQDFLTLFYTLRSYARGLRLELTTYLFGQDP

`c1ccc(C(c2ccc(CCCN3CCNCC3)cc2)C23CC4CC(CC(C4)C2)C3)cc1` (stereo unspecified) showed a GI50 [1] of 3.15 µM, a TGI [1] of 6.13 µM and a CC50 [1] of 0.00911 µM. The IC50 [2] was over 1 µM, the GI50 [3] was 0.00301 µM and the TGI [3] was 0.00822 µM. It also gave a CC50 [3] of 0.1 µM, an LC50 [4] of 9.58 µM and a TGI [4] of 6.82 µM. For the same compound, the GI50 at 48 h [5] was 4.07 µM, the TGI [6] was 7.28 µM and the GI50 [7] was 3.3 µM. For the same compound, the TGI [7] was 5.87 µM, the CC50 [7] was 0.00844 µM and the GI50 [8] was 2.83 µM. The TGI [8] was 5.65 µM, the CC50 [8] was 0.00846 µM and the GI50 [9] was 3.67 µM. For the same compound, the TGI [9] was 6.19 µM, the CC50 [9] was 0.0087 µM and the IC50 [10] was 0.461 µM. The GI50 at 48 h [11] was 3.97 µM, the LC50 [12] was 100 µM and the TGI [12] was 7.17 µM. The GI50 [13] was 3.1 µM, the TGI [13] was 5.97 µM and the CC50 [13] was 0.00884 µM. The GI50 [14] was 3.29 µM, the TGI [14] was 6.34 µM and the CC50 [14] was 0.00939 µM. The GI50 [15] was 2.96 µM, the TGI [15] was 5.85 µM and the CC50 [15] was 0.00874 µM. It also gave an IC50 [16] of 0.042 µM, a GI50 [17] of 3.38 µM and an LC50 [17] of 0.00944 µM. For the same compound, the TGI [17] was 6.41 µM, the GI50 [18] was 3.06 µM and the TGI [18] was 5.71 µM. The CC50 [18] was 0.00837 µM.
`CC(=O)O[C@H]1C(=O)[C@@]2(C)[C@H]([C@H](OC(=O)c3ccccc3)[C@]3(O)C[C@H](OC(=O)[C@H](O)[C@@H](NC(=O)c4ccccc4)c4ccccc4)C(C)=C1C3(C)C)[C@]1(OC(C)=O)CO[C@@H]1C[C@@H]2O` [PACLITAXEL] gave an Activity [19] of 14%, an Activity [20] of 86% and an inhibition in vivo at 20 mg/kg [21] of 26.6%. The inhibition in vivo at 20 mg/kg [22] was 79.1% and the Activity [23] was 100%.
Compound `O=c1[nH]cc(F)c(=O)[nH]1` [FLUOROURACIL] has a GI50 [24] of 30.6 µM, a TGI [24] of 100 µM and a CC50 [24, 28] of 0.1 µM. For the same compound, the GI50 [1] was 21.1 µM, the TGI [1] was 100 µM and the CC50 [1] was 0.1 µM. The GI50 [3] was 0.1 µM, the TGI [3] was 0.1 µM and the CC50 [3] was 0.1 µM. The inhibition in vivo at 35 mg/kg [25] was 36.7%, the TGI [4] was 100 µM and the GI50 at 48 h [5] was 62 µM. For the same compound, the TGI [6] was 1 µM, the GI50 [7] was 69.6 µM and the TGI [7] was 100 µM. It also gave a CC50 [7] of 0.1 µM, a GI50 [8] of 20 µM and a TGI [8] of 100 µM. For the same compound, the CC50 [8] was 0.1 µM, the GI50 [9] was 7.6 µM and the TGI [9] was 100 µM. It also gave a CC50 [9] of 0.1 µM, a GI50 at 48 h [11] of 3.6 µM and a GI50 [13] of 14.5 µM. The TGI [13] was 100 µM, the CC50 [13] was 0.1 µM and the inhibition in vivo at 17 mg/kg [26] was 23.7%. For the same compound, the GI50 [27] was 26.4 µM, the TGI [27] was 100 µM and the CC50 [27, 28] was 0.1 µM. The GI50 [14] was 8.12 µM, the TGI [14] was 100 µM and the CC50 [14] was 0.1 µM. For the same compound, the GI50 [15] was 8.8 µM, the TGI [15] was 100 µM and the CC50 [15] was 0.1 µM. The GI50 [17] was 2.9 µM, the TGI [17] was 8.4 µM and the GI50 [18] was 10.5 µM. It also gave a TGI [18] of 100 µM and a CC50 [18] of 0.1 µM.
